One block for each molecule: values may come before it.
How the values were obtained:
[1] = target: Interleukin-1 receptor-associated kinase 1 (Homo sapiens) (UniProt P51617); assay: Inhibition of human recombinant IRAK1 at 500 nM related to control ULK1
[2] = target: Activated CDC42 kinase 1 (Homo sapiens) (UniProt Q07912); assay: Inhibition of human recombinant ACK at 500 nM in presence of ATP by radiometric assay relative to control
Procedure, shortened: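 Panel of 327 recombinant human kinases in radiometric activity assays, each screened in duplicate at a single inhibitor concentration; percent activity remaining relative to vehicle control, percent inhibition taken as 100 minus activity remaining.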

[3] = target: Aurora kinase B (Homo sapiens) (UniProt Q96GD4); assay: Inhibition of human recombinant AurB at 40 nM related to control ULK1
Procedure, shortened: (§1)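 Radiometric activity assays in a panel of 327 human recombinant kinases, each run in duplicate at one inhibitor concentration. Activity remaining is expressed as percent of vehicle control, and percent inhibition is calculated as 100% minus percent activity remaining.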

[4] = target: Serine/threonine-protein kinase Chk2 (Homo sapiens) (UniProt O96017); assay: Inhibition of human recombinant CHK2 at 40 nM related to control ULK1
[5] = target: RAC-beta serine/threonine-protein kinase (Homo sapiens) (UniProt P31751); assay: Inhibition of human recombinant AKT2 at 40 nM related to control ULK1; procedure, shortened: as §1
[6] = target: Serine/threonine-protein kinase 24 (Homo sapiens) (UniProt Q9Y6E0); assay: Inhibition of human recombinant MST3 at 40 nM related to control ULK1
[7] = target: T1, Protein kinase C zeta type (Homo sapiens) (UniProt Q05513); assay: Inhibition of human recombinant PKCz at 40 nM in presence of ATP by radiometric assay relative to control
T1 sequence (whole entry): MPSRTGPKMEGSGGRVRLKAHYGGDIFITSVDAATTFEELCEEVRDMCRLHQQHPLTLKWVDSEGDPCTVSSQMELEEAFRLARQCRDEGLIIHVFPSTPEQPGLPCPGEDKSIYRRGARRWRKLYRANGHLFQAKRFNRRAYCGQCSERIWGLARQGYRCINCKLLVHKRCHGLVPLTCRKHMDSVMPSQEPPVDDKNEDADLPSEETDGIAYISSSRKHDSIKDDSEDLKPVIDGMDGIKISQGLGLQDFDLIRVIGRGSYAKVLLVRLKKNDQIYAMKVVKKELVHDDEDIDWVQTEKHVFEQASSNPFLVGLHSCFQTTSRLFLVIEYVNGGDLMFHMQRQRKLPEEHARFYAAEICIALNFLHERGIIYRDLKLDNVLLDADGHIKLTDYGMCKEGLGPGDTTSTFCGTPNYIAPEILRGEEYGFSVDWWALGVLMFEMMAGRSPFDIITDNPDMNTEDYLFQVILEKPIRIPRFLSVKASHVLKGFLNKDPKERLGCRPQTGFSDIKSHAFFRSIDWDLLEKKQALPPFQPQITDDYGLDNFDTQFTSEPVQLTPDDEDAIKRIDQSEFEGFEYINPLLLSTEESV

[8] = target: T2, Testis-specific serine/threonine-protein kinase 1 (Homo sapiens) (UniProt Q9BXA7); assay: Inhibition of human recombinant TSSK1 at 40 nM related to control ULK1
T2 sequence (whole entry): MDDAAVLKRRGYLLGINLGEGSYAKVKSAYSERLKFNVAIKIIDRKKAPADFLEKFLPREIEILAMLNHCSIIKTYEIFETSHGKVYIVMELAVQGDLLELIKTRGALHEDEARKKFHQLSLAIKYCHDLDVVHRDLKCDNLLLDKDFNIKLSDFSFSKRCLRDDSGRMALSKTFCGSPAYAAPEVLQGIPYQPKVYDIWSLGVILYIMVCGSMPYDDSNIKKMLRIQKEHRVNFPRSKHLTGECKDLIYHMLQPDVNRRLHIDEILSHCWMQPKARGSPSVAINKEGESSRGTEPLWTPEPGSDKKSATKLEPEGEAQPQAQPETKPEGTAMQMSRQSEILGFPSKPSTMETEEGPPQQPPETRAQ

[9] = target: T3, Serine/threonine-protein kinase Nek1 (Homo sapiens) (UniProt Q96PY6); assay: Inhibition of human recombinant NEK1 at 40 nM related to control ULK1
T3 sequence (whole entry): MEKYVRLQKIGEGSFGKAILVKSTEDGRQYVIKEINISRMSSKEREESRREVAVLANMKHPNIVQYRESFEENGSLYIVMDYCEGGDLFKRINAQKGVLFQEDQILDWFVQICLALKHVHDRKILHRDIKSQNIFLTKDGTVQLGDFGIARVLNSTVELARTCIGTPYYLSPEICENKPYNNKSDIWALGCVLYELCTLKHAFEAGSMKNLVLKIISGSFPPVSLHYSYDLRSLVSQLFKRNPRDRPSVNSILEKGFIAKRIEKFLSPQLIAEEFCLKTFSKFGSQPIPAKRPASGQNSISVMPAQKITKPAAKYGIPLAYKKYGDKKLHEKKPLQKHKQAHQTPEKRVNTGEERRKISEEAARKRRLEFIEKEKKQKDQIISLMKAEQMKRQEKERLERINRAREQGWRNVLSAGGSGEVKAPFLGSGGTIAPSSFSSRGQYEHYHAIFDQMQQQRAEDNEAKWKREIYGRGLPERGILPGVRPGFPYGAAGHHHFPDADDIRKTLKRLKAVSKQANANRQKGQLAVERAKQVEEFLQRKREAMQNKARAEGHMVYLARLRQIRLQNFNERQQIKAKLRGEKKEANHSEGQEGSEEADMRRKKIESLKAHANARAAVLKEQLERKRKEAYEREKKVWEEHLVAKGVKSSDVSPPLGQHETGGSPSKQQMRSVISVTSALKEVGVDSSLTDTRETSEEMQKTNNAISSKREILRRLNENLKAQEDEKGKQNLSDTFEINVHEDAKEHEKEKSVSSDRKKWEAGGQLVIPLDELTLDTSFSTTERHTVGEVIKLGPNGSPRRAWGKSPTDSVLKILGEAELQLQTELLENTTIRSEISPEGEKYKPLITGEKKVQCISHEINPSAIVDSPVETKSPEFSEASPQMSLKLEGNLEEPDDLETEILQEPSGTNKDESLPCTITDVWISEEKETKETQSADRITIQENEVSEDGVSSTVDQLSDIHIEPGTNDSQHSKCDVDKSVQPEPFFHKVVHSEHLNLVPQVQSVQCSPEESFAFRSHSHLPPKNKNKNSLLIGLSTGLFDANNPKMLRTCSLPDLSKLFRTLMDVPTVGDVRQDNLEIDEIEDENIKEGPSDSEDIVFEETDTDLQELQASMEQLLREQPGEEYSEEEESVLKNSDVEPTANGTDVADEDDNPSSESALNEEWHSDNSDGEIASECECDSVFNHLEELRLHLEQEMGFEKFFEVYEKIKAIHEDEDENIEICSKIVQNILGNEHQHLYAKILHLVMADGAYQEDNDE

[10] = target: Serine/threonine-protein kinase PAK 1 (Homo sapiens) (UniProt Q13153); assay: Inhibition of human recombinant PAK1 at 15 nM related to control ULK1
Sequence of Serine/threonine-protein kinase PAK 1 (Homo sapiens) (Q13153 whole entry, looked up): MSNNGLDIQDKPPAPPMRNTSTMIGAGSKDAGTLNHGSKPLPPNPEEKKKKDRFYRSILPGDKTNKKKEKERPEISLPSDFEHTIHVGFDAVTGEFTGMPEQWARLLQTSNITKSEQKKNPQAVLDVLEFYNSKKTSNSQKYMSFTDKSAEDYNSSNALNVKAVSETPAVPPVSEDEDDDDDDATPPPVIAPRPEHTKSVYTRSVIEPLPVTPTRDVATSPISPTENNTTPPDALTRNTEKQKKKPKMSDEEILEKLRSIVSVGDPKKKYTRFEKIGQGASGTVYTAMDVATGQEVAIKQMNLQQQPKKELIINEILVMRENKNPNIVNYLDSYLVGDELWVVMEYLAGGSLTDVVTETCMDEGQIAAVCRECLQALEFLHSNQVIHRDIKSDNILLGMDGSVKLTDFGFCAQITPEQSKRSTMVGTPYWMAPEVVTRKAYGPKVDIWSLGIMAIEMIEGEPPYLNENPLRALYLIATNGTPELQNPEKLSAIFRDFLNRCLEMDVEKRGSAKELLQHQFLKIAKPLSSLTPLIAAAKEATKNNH

Sequence of Serine/threonine-protein kinase Chk2 (Homo sapiens) (O96017 whole entry): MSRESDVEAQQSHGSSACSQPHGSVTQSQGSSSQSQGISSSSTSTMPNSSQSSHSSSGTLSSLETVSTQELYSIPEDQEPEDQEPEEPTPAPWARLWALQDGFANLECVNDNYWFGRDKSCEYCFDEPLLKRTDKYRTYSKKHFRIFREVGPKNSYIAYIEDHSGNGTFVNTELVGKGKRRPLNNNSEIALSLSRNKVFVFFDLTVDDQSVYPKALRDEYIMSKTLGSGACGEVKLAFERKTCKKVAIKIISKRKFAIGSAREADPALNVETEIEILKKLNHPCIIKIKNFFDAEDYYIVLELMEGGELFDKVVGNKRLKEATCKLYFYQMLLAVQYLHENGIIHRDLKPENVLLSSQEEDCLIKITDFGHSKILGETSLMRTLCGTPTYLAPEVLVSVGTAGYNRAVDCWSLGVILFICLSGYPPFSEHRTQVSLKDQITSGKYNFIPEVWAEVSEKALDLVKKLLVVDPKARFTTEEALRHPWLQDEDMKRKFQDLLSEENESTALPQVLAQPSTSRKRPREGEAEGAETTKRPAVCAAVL
Sequence of Activated CDC42 kinase 1 (Homo sapiens) (Q07912 whole entry, looked up): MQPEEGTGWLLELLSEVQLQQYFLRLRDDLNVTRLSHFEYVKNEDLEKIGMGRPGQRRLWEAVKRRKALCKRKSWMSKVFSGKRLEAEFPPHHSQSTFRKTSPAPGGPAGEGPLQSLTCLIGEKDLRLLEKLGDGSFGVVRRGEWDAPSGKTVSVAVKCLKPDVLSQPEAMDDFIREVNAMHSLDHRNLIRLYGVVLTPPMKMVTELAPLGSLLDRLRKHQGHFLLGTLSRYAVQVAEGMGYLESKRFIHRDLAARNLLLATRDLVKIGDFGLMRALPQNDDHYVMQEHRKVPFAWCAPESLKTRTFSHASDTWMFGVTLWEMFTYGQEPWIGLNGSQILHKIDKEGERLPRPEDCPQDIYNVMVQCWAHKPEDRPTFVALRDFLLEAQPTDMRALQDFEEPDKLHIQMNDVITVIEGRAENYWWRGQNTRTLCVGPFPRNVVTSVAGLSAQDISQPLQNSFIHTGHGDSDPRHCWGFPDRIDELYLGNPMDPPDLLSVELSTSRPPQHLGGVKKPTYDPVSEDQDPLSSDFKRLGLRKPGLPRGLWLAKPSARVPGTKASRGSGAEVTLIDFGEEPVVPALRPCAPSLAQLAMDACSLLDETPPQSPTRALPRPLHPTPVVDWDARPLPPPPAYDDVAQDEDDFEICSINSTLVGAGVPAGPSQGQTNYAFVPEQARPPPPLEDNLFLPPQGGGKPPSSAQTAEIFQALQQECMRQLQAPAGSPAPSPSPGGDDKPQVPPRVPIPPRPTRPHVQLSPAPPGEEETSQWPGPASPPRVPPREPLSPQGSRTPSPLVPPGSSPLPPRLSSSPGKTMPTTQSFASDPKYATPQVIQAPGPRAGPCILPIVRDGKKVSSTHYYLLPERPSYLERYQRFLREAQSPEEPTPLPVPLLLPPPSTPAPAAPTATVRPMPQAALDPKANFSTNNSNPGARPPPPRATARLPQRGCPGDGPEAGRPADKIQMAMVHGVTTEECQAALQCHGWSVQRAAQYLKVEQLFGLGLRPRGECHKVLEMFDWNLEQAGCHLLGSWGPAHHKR
Sequence of Aurora kinase B (Homo sapiens) (Q96GD4 whole entry): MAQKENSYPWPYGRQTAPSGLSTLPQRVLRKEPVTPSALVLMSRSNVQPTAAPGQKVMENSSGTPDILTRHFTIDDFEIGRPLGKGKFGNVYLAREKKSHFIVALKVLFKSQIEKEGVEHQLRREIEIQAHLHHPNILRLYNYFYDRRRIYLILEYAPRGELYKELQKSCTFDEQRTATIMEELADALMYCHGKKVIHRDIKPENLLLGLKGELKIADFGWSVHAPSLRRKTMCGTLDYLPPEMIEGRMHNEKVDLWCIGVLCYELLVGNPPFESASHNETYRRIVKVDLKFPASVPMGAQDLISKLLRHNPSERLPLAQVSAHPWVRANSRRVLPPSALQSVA
Sequence of RAC-beta serine/threonine-protein kinase (Homo sapiens) (P31751 whole entry): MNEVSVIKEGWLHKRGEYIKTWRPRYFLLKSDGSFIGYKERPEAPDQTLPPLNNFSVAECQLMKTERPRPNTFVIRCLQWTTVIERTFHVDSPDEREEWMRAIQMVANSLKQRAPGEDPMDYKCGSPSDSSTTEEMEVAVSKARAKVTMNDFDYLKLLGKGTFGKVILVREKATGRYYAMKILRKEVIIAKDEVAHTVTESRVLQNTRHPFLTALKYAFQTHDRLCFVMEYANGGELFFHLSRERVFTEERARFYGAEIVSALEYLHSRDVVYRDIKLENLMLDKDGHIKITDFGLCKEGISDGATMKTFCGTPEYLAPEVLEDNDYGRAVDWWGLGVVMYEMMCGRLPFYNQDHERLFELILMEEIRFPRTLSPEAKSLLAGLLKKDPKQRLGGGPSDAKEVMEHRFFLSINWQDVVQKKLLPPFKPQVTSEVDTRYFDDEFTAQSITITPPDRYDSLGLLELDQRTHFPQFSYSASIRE
Sequence of Interleukin-1 receptor-associated kinase 1 (Homo sapiens) (P51617 whole entry, looked up): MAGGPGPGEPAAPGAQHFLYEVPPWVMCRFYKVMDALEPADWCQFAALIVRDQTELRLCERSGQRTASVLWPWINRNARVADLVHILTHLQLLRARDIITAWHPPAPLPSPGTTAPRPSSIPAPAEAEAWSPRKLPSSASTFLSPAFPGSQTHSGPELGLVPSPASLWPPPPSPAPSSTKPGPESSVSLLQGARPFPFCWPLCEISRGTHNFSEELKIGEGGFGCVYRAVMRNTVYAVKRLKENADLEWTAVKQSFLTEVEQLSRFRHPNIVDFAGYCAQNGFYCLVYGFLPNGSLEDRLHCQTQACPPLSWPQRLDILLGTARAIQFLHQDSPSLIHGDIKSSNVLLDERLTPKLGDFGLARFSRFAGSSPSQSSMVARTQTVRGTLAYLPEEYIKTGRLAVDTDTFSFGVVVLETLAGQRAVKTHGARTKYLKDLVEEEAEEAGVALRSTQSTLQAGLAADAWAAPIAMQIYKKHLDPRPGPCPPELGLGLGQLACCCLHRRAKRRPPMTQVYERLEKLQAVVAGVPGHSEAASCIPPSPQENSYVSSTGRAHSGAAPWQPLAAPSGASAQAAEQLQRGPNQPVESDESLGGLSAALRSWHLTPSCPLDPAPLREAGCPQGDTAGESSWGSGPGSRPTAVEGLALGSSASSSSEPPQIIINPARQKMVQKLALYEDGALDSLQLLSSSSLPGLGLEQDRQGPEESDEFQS
Sequence of Serine/threonine-protein kinase 24 (Homo sapiens) (Q9Y6E0 whole entry, looked up): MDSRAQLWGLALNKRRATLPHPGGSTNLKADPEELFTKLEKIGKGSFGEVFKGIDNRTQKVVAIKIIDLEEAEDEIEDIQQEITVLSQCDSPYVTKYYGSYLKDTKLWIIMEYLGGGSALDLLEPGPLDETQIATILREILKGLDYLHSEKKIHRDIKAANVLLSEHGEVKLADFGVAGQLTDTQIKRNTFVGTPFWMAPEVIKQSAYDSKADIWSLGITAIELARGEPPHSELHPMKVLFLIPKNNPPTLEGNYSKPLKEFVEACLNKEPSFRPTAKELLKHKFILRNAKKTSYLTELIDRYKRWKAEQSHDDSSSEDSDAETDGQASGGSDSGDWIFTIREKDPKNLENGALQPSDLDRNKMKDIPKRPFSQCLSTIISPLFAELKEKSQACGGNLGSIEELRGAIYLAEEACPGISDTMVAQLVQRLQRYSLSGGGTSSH

- fold change (FC) [1]: 0.2
- inhibition [2]: 31%
SMILES: CNC(=O)c1ccccc1Oc1nc(Nc2cc(OC)c(OC)c(OC)c2)ncc1Br

- fold change (FC) [3]: 0.67
- fold change (FC) [4]: 0
- fold change (FC) [5]: 0.14
- fold change (FC) [6]: 0.27
- inhibition [7]: 0%
- fold change (FC) [8]: 0
- fold change (FC) [9]: 0
SMILES: O=C(N[C@@H](C1CC1)C(F)(F)F)c1cc(-c2cnn3cc(-c4ccc(F)cc4)cnc23)cs1

- fold change (FC) [10]: 0
SMILES: CC(C)[C@H](NC(=O)c1cc(-c2cnn3cc(-c4ccc(OCCN5CCCCC5)cc4)cnc23)cs1)C(F)(F)F

Source: ChEMBL document CHEMBL5653631, “A Potent and Selective ULK1 Inhibitor Suppresses Autophagy and Sensitizes Cancer Cells to Nutrient Stress” (iScience, 2018)
